Compounds with a hit are over-represented: about 6.4% of the library has one in this group of screens.
Jurkat viability: cytotoxic compounds reducing Jurkat cell viability. 1.2% of 56,000 active. inhibition, % at 4 µM. Jurkat E6.1 viability, ATP luminescence, 48 h;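 active = inhibition above the mean inhibition of all tested compounds plus 3 SD, cut at about 28% in these data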
HUVEC prolif 384: blocks proliferation of human endothelial cells; HUVEC proliferation, CellTiter-Glo luminescence, 72 h; stronger effect = lower value; viability, % at 10 µM (by protocol); 1.1% of 86,000 active;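 active = viability at or below 30%; inactive = viability above 30%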
H69AR inhibit: blocks growth of human H69AR lung tumor cells. H69AR lung tumor viability, ATP luminescence, 72 h; stronger effect = lower value. viability, % at 10 µM. 6% of 85,000 active;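 active = viability at or below 40%; inactive = viability above 40%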;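 also: multidrug resistant small cell line overexpressing MRP-1 efflux transporter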
Fibroblast inh: blocks proliferation of human lung fibroblasts | 1.1% of 85,000 active | LL 47 human lung fibroblast viability, ATP luminescence; stronger effect = lower value | viability, % at 10 µM;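 active = viability at or below 50% in the single dose screen; inactive = viability above 50%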;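 also: compound exposure lasted 72 h before the ATP readout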
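Times – overnight cell rest, 72 h compound treatment at 37 °C · Test system – human lung fibroblast line LL 47, low passage · Amount – 1,150 cells in each well · Controls – cell-only wells, no compound · Doses – 0.1% DMSO in all compound wells · Measured by – CellTiter-Glo luminescence · Buffer or medium – IMEM plus 15% FBS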
tolC growth inh: blocks growth of E. coli BW25113 tolC mutant; OD615; growth inhibition, % at 10 µM (by protocol); 2.2% of 65,000 active;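 active = growth inhibition at or above a cutoff equal to the mean over every tested compound plus 3 SD, cut at about 60% in these data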;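 also: growth measured after 20 h incubation at 37 °C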
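Test system: E. coli BW25113 ΔtolC::kan bacteria | Medium: Kanamycin-containing LB broth (50 µg/mL) | Dosing: One dose of 10 µM final | Times: 20 h incubation with compound, 37 °C | Detection: Optical density read at 615 nm | Read-out basis: Percent growth inhibition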
E coli WT exp: blocks growth of wild type E. coli BW25113; OD600 absorbance; growth inhibition, % at 100 µM; 0.15% of 98,000 active;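 active = growth inhibition above about 50% at one test dose, limit read from the data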;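 also: growth measured after 20 h incubation at 37 °C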
Hits are given with their value; n = inactive; x = no result given.

SMILES	Jurkat viability	HUVEC prolif 384	H69AR inhibit	Fibroblast inh	tolC growth inh	E coli WT exp
C1CN(CC23CC4CC(CC(C4)C2)C3)CCO1	x	n	n	n	x	x
CCCCn1c(=N)n(CC(O)COc2cccc(C)c2)c2ccccc21 (configuration not stated)	n	n	1.6	n	n	n
Cc1nc2sccn2c1-c1csc(NCc2ccccc2)n1	67	n	n	n	n	n
CCOC(=O)CSC1=C(C#N)C(c2ccccc2OCC)C(C(=O)OCC)C(=O)N1 (configuration not stated)	n	n	n	n	n	n
COc1cccc(Cn2c(Oc3ccccc3)nc3c2c(=O)n(C)c(=O)n3C)c1	x	x	x	x	n	n
Cc1ccc(N=C2C(=S)N(c3ccc(C)cc3)C(=N)N2/N=C/c2ccc(Cl)cc2)cc1	x	n	2.7	n	x	x
N#CC1=C(N)NC(SCc2ccc(F)cc2)=C(C#N)C12CCCCC2	x	n	10	n	n	n
COc1ccc(N=C2C(=Nc3ccc(OC)cc3)N(c3ccc(OC)cc3)C(=S)N2c2ccccc2)cc1	x	x	x	x	x	n
Cn1cc(C(=O)NC2CCCCCC2)c(=O)c2cc(S(=O)(=O)N3CCCC3)ccc21	n	n	n	x	n	x
COC(=O)C1=C(C)N(C)C(C)=C(C(=O)OC)C1c1ccncc1	n	n	n	n	n	n
N#CC(C#N)C(c1ccsc1)c1c(-c2ccccc2)[nH][nH]c1=O (configuration not stated)	x	n	n	n	n	n
Brc1ccccc1OCCCn1cnc2ccccc21	x	16	n	n	x	n
CC12CCC(C(=O)Nc3cccc4ccccc34)(C1Br)C2(C)C (configuration not stated)	x	x	x	x	x	n
CCc1nnc(NC(=O)CCC(=O)N2CCN(CCOc3ccc(C)cc3)CC2)s1	n	n	n	n	n	n
COc1ccc(OC)c(-c2cc(C(=O)Nc3cccc(Cl)c3)no2)c1	n	n	34	n	n	n
COc1ccc2cc(C(=O)NCc3ccco3)c(=O)oc2c1	n	n	n	n	n	n
CSc1nc2c(c(-c3ccccc3)c1C#N)CCC2	x	n	n	n	x	x
CCOC(=O)c1[nH]c(C)c(C(=O)Nc2cccc(Cl)c2C)c1C	64	n	15	n	n	n
CCOC(=O)c1cc(CC)sc1NC(=O)Cc1ccsc1	n	n	n	n	73	n
CC(C)C1C(C#N)=C(N)Oc2n[nH]c(-c3cccs3)c21 (configuration not stated)	n	n	n	n	n	n
CCCCCOc1ccc(CSC(=N)N)cc1[N+](=O)[O-]	x	x	x	x	x	100
Cc1csc(NC(=O)Cc2nn(C)c(=O)c3ccccc23)n1	x	n	n	n	n	n
COc1ccc(OC)c(-c2cc(C(=O)Nc3cc(C)on3)no2)c1	n	n	n	n	n	n
CCOc1ccc2nc(NC(=O)CN3CCC(n4nnc5cc(F)ccc54)CC3)sc2c1	n	9.2	n	n	79.1	n
CCOc1ccc(NS(=O)(=O)c2ccc(NC(=O)C3CCCO3)cc2)cc1 (configuration not stated)	x	n	n	n	x	n
SMILES	Jurkat viability	HUVEC prolif 384	H69AR inhibit	Fibroblast inh	tolC growth inh	E coli WT exp
CCOc1cc(/C=C2/C(=O)N(c3ccccc3)N=C2C)ccc1OC(=O)c1cccs1	x	x	x	x	x	n
CCN(CC)c1ccc2c(c1)oc(=O)c1c(Cl)cc(=O)oc12	n	n	1.9	11.0	n	n
COc1cc(C2Nc3cccc4cccc(c34)N2)cc(OC)c1O	n	n	18.8	n	n	n
O=C(Nc1cc(C(F)(F)F)cc(C(F)(F)F)c1)c1ccc(Cn2cc(C(F)(F)F)ccc2=O)cc1	x	x	x	x	x	n
N#Cc1nc(COc2ccc(-c3ccccc3)cc2)oc1NCCCN1CCOCC1	n	6.3	n	n	n	n
CCCCN(CC)C(=O)CSc1nc2ccccc2c(=O)n1CC1COc2ccccc2O1 (configuration not stated)	x	n	n	n	x	n
CCc1nc(Nc2ccc(OC)c(OC)c2)c2nnn(Cc3ccccc3Cl)c2n1	x	27	n	n	x	x
Cc1ccc(/C(O)=C2\C(=O)C(=O)N(c3cc(C)on3)C2c2cccc(Br)c2)cc1 (configuration not stated)	n	n	x	n	64.6	n
CCNC(=O)CSc1nc2ccccc2c(=O)n1-c1cc(OC)ccc1OC	x	n	n	n	x	n
O=C(NCCCN1CCOCC1)c1c(O)c2cc(Br)cc(Br)c2[nH]c1=O	n	n	18	n	n	x
O=C(CCN1C(=O)C2C3C=CC(C4CC34)C2C1=O)Oc1cccc2cccnc12 (configuration not stated)	x	x	x	x	x	n
Oc1ccc(C(=S)N2CCCCC2)cc1Cl	n	n	n	n	n	n
Cn1c(=O)oc2cc(S(=O)(=O)N3CCCC(C(=O)NCc4cccs4)C3)ccc21 (configuration not stated)	n	n	n	n	n	n
CCOC(=O)c1cnc(-n2nc(C)cc2C)nc1Nc1ccc(N(C)C)cc1	n	n	3.0	30.0	78.3	n
COC(=O)C1=C(C)N(c2ccc(C(=O)OC)cc2)C(=O)C1	n	n	n	n	n	n
COc1ccc2cc(C(=O)NCc3ccco3)c(=Nc3ccc(C(=O)O)cc3)oc2c1	n	n	21	n	n	n
Cc1cc(=O)oc2cc(OCC(=O)NCc3ccco3)ccc12	x	n	n	n	x	x
Nc1cc(-c2ccc(Cl)cc2)nn1S(=O)(=O)c1ccc(Cl)cc1	x	n	n	n	x	n
CCC(C)Nc1nc(-c2cccc(OC)c2O)nc2ccccc12 (configuration not stated)	x	n	4.9	n	n	n
O=c1c2ccccc2nc(-c2ccco2)n1Cc1ccccc1	x	n	n	n	n	n
CCCCNC(=O)CSc1nc2ccccc2c(=O)n1CC1COc2ccccc2O1 (configuration not stated)	x	n	27	n	x	n
Cc1ccc(NCc2nnc(SCC(=O)Nc3cccc(O)c3)n2CC2CCCO2)c(C)c1 (configuration not stated)	n	n	n	n	n	n
Cc1ccc(-n2c(SCC(=O)Nc3ccc4cn[nH]c4c3)nnc2-c2ccco2)cc1	n	n	31.7	n	n	n
C=CCc1c(OC)ccc2ccc(=O)oc12	x	x	x	x	x	n
COc1cc2c(C#N)c(N3CCc4ccccc4C3)nc(N)c2c(N)n1	n	n	n	n	74	n
Cc1[nH]c2ccccc2c1C(O)CN1CCN(c2cccc(C(F)(F)F)c2)CC1 (configuration not stated)	n	2.4	1.3	42.7	n	n
Cc1ccc(NC(=O)CSc2nnc(Cn3c(=O)sc4ccccc43)n2C)cc1	n	n	n	n	n	n
Cc1sc2ncnc(Oc3ccc(-n4ccnc4)cc3)c2c1C	n	n	n	n	n	n

Bioassay records (PubChem BioAssay)
